From ChEMBL document CHEMBL1122207, “Antitumor agents. 2. Bisguanylhydrazones of anthracene-9,10-dicarboxaldehydes” (1982)

Key:
Assay type in all cases: functional
Mus musculus [1] = species: Mus musculus; test: Anticancer activity measured as the number of survivors of the total treated mice with P-388 leukemia at 30 days.
How it was run: (§1)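 BDF1 or CDF1 mice given 10^6 ascitic P-388 leukemia cells ip, then treated ip on days 1, 5 and 9. Cures are survivors over total treated at 30 days.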

Mus musculus [2] = species: Mus musculus; test: Number of survivors of the total treated mice with B-16 melanoma, at 60 days.
How it was run: (§2)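 BDF1 mice were implanted ip with a homogenate from 0.05 g of B-16 melanoma and dosed ip on days 1-9. Cures are survivors over total at 60 days.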

Mus musculus [3] = test: Percent increase in median life span of BDF1 mice with B-16 melanoma at dose 3.1 mg/kg administered intraperitoneally; conditions: BDF1, B16, ip, route intraperitoneal
How it was run: (§3)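 BDF1 mice were implanted ip with a homogenate from 0.05 g of B-16 melanoma. Ip dosing ran on days 1-9, starting 24 h after implant, in dose-response studies following NCI protocols. The read-out was percent increase in life span (ILS). T/C ≥125% was taken as significant.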

Mus musculus [4] = test: Percent increase in median life span of BDF1 mice with P-388 leukemia at dose 160 mg/kg administered intraperitoneally; conditions: BDF1, P388, ip, route intraperitoneal
Mus musculus [5] = species: Mus musculus; test: Cures is the number of survivors of the total treated mice (20) with B-16 melanoma, at 60 days.; how it was run: as §2
Mus musculus [6] = test: Percent increase in median life span of BDF1 mice with B-16 melanoma at dose 0.8 mg/kg administered intraperitoneally; conditions: BDF1, B16, ip, route intraperitoneal; how it was run: as §3
Mus musculus [7] = species: Mus musculus; test: Cures is the number of survivors of the total treated mice (6) with P-388 leukemia, at 60 days.
Mus musculus [8] = test: Percent increase in median life span of BDF1 mice with P-388 leukemia at dose 5 mg/kg administered intraperitoneally; conditions: BDF1, P388, ip, route intraperitoneal
Mus musculus [9] = test: Percent increase in median life span of BDF1 mice with P-388 leukemia at dose 225 mg/kg administered intraperitoneally; conditions: BDF1, P388, ip, route intraperitoneal
Mus musculus [10] = species: Mus musculus; test: Cures is the number of survivors of the total treated mice (10) with advanced B-16 melanoma, at 30 days.
Mus musculus [11] = species: Mus musculus; test: Cures is the number of survivors of the total treated mice (10) with Colon 26, at 60 days.
Mus musculus [12] = test: Percent increase in median life span of BDF1 mice with L-1210 leukemia at dose 3.1 mg/kg administered intraperitoneally; 1, 5, 9 days of ip treatment relative to tumor inoculation; conditions: BDF1, L1210, ip, 216 h, route intraperitoneal
How it was run: (§4)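 BDF1 or CDF1 mice given 10^6 ascitic leukemia cells ip, then dosed ip on days 1, 5 and 9. Read-out is percent increase in life span versus untreated controls. Cures were scored as survivors/total at 30 days; when cures reached 50% or more, the run was extended until a specific ILS could be calculated. T/C ≥125% counted as significant.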

Mus musculus [13] = species: Mus musculus; test: Cures is the number of survivors of the total treated mice (6) with L-1210 leukemia, at 30 days.
Mus musculus [14] = test: Percent increase in median life span of BDF1 mice with P-388 leukemia at dose 12.5 mg/kg administered intraperitoneally; range 90-100%; range 90-100%, 1, 5, 9 days of ip treatment relative to tumor inoculation; conditions: BDF1, P388, ip, 216 h, route intraperitoneal; how it was run: as §4
Mus musculus [15] = test: Percent increase in median life span of BDF1 mice with Colon 26 at dose 6.2 mg/kg administered intraperitoneally; 1, 5, 9 days of ip treatment relative to tumor inoculation; conditions: BDF1, Colon 26, ip, 216 h, route intraperitoneal
Mus musculus [16] = test: Percent increase in median life span of BDF1 mice with advanced B-16 melanoma at dose 12.5 mg/kg administered intraperitoneally; 5, 9, 13 days of ip treatment relative to tumor inoculation; conditions: BDF1, B16, ip, 312 h, route intraperitoneal
Mus musculus [17] = species: Mus musculus; test: Cures is the number of survivors of the total treated mice (10) with B-16 melanoma, at 60 days.; how it was run: as §2
Mus musculus [18] = test: Percent increase in median life span of BDF1 mice with B-16 melanoma at dose 6.25 mg/kg administered intraperitoneally; 1-9 days of ip treatment relative to tumor inoculation; conditions: BDF1, B16, ip, route intraperitoneal; how it was run: as §3
Mus musculus [19] = species: Mus musculus; test: Cures is the number of survivors of the total treated mice (12) with P-388 leukemia, at 30 days.; how it was run: as §1
Mus musculus [20] = species: Mus musculus; test: Cures is the number of survivors of the total treated animals(12 mice) with P-388 leukemia, at 30 days.; how it was run: as §1
Mus musculus [21] = species: Mus musculus; test: Cures is the number of survivors of the total treated mice (6) with advanced L-1210 leukemia, at 30 days.
How it was run: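 Advanced L-1210 leukemia, with ip treatment on days 5, 9 and 13 relative to tumor inoculation.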

Mus musculus [22] = test: Percent increase in median life span of BDF1 mice with B-16 melanoma at dose 6.2 mg/kg administered intraperitoneally; 1-9 days of ip treatment relative to tumor inoculation; conditions: BDF1, B16, ip, route intraperitoneal; how it was run: as §3
Mus musculus [23] = test: Percent increase in median life span of BDF1 mice with P-388 leukemia at dose 12.5 mg/kg administered intraperitoneally; Range is 100-120% 1, 5, 9 days of ip treatment relative to tumor inoculation; conditions: BDF1, P388, ip, 216 h, route intraperitoneal; how it was run: as §4
Mus musculus [24] = test: Percent increase in median life span of BDF1 mice with advanced L-1210 leukemia at dose 12.5 mg/kg administered intraperitoneally; treatment day +2 iv; conditions: L1210
Mus musculus [25] = test: Percent increase in median life span of BDF1 mice with P-388 leukemia at dose 50 mg/kg administered intraperitoneally; range 25-91%; range 25-91%, 1, 5, 9 days of ip treatment relative to tumor inoculation; conditions: BDF1, P388, ip, 216 h, route intraperitoneal; how it was run: as §4
Mus musculus [26] = species: Mus musculus; test: Cures is the number of survivors of the total treated mice (8) with Colon 26, at 60 days.
Mus musculus [27] = test: Percent increase in median life span of BDF1 mice with advanced P-388 leukemia at dose 25 mg/kg administered intraperitoneally; 4, 8, 12 days of ip treatment relative to tumor inoculation; conditions: P388, ip, 288 h, route intraperitoneal
Mus musculus [28] = species: Mus musculus; test: Cures is the number of survivors of the total treated animals (12 mice) with P-388 leukemia, at 30 days.; how it was run: as §1
Mus musculus [29] = test: Percent increase in median life span of BDF1 mice with advanced L-1210 leukemia administered intraperitoneally; treatment day +2 ip
Mus musculus [30] = test: Percent increase in median life span of BDF1 mice with Colon 26 at dose 12.5 mg/kg administered intraperitoneally; 1, 5, 9 days of ip treatment relative to tumor inoculation; conditions: BDF1, Colon 26, ip, 216 h, route intraperitoneal
Mus musculus [31] = test: Percent increase in median life span of BDF1 mice with B-16 melanoma at dose 6 mg/kg administered intraperitoneally; range 100-167; 1-9 days of ip treatment relative to tumor inoculation; conditions: BDF1, B16, ip, route intraperitoneal; how it was run: as §3
Mus musculus [32] = species: Mus musculus; test: Cures is the number of survivors of the total treated mice (6) with P-388 leukemia, at 30 days.; how it was run: as §1
Mus musculus [33] = species: Mus musculus; test: Cures is the number of survivors of the total treated mice (9) with P-388 leukemia, at 30 days.; how it was run: as §1
Mus musculus [34] = test: Percent increase in median life span of BDF1 mice with B-16 melanoma at dose 1.5 mg/kg administered intraperitoneally; conditions: BDF1, B16, ip, route intraperitoneal; how it was run: as §3
Mus musculus [35] = test: Percent increase in median life span of BDF1 mice with P-388 leukemia at dose 12.5 mg/kg administered intraperitoneally; conditions: BDF1, P388, ip, route intraperitoneal
Mus musculus [36] = test: Percent increase in median life span of BDF1 mice with advanced L-1210 leukemia at dose 200 mg/kg administered intraperitoneally; treatment day +2 iv; conditions: L1210
Mus musculus [37] = test: Percent increase in median life span of BDF1 mice with Colon 26 at dose 25 mg/kg administered intraperitoneally; 1, 5, 9 days of ip treatment relative to tumor inoculation; conditions: BDF1, Colon 26, ip, 216 h, route intraperitoneal
Mus musculus [38] = test: Percent increase in median life span of BDF1 mice with P-388 leukemia at dose 100 mg/kg administered intraperitoneally; 1, 5, 9 days of ip treatment relative to tumor inoculation; conditions: BDF1, P388, ip, 216 h, route intraperitoneal; how it was run: as §4
Mus musculus [39] = test: Percent tumor inhibition at non-lethal dose was determined in BDF1 mice with madison lung 109 leukemia; 1, 5, 9 days of sc treatment relative to tumor inoculation
Mus musculus [40] = test: Percent increase in median life span of BDF1 mice with B-16 melanoma at dose 25 mg/kg administered intraperitoneally; 1-9 days of ip treatment relative to tumor inoculation; conditions: BDF1, B16, ip, route intraperitoneal; how it was run: as §3
Mus musculus [41] = test: Percent increase in median life span of BDF1 mice with madison lung 109 leukemia administered intraperitoneally

Structure (SMILES): Cc1cc2c(/C=N/NC3=NCCN3)c3ccccc3c(/C=N/NC3=NCCN3)c2cc1C.Cl.Cl
- Cures (Mus musculus [1]): 0
- Cures (Mus musculus [2]): 0
- ILS at 3.1 mg/kg (Mus musculus [3]): 76%
- ILS at 160 mg/kg (Mus musculus [4]): 77%

Structure (SMILES): COc1cccc2c1C(=O)c1c(O)c3c(c(O)c1C2=O)C[C@@](O)(C(=O)CO)C[C@@H]3O[C@H]1C[C@H](N)[C@H](O)[C@H](C)O1 [DOXORUBICIN]
- Cures (Mus musculus [5]): 18
- ILS at 0.8 mg/kg (Mus musculus [6]): 275%
- Cures (Mus musculus [7]): 1
- ILS at 5 mg/kg (Mus musculus [8]): 159%

Structure (SMILES): C(=N\NC1=NCCN1)/C1c2ccccc2C(/C=N/NC2=NCCN2)c2cc3ccccc3cc21 (stereo not drawn)
- ILS at 225 mg/kg (Mus musculus [9]): 105%

Structure (SMILES): Cl.Cl.Clc1ccc2c(/C=N/NC3=NCCN3)c3ccccc3c(/C=N/NC3=NCCN3)c2c1
- Cures (Mus musculus [10]): 0
- Cures (Mus musculus [11]): 1
- ILS at 3.1 mg/kg (Mus musculus [12]): 37%
- Cures (Mus musculus [13]): 0
- ILS at 12.5 mg/kg (Mus musculus [14]): 95%
- ILS at 6.2 mg/kg (Mus musculus [15]): 100%
- ILS at 12.5 mg/kg (Mus musculus [16]): 32%
- Cures (Mus musculus [17]): 4
- ILS at 6.25 mg/kg (Mus musculus [18]): 206%
- Cures (Mus musculus [19]): 2

Structure (SMILES): CC1(C)CNC(N/N=C/c2c3ccccc3c(/C=N/NC3=NCC(C)(C)N3)c3ccccc23)=N1.Cl.Cl
- Cures (Mus musculus [20]): 0
- Cures (Mus musculus [21]): 0
- ILS at 6.2 mg/kg (Mus musculus [22]): > 248%
- ILS at 12.5 mg/kg (Mus musculus [23]): 100%
- ILS at 12.5 mg/kg (Mus musculus [24]): 28%
- Cures (Mus musculus [17]): 5

Structure (SMILES): Cl.Cl.N=C(NCc1ccco1)N/N=C/c1c2ccccc2c(/C=N/NC(=N)NCc2ccco2)c2ccccc12
- ILS at 50 mg/kg (Mus musculus [25]): 91%
- Cures (Mus musculus [5]): 6
- Cures (Mus musculus [26]): 0
- ILS at 25 mg/kg (Mus musculus [27]): 56%
- Cures (Mus musculus [28]): 0
- ILS (Mus musculus [29]): <25%
- ILS at 12.5 mg/kg (Mus musculus [30]): 109%
- ILS at 6 mg/kg (Mus musculus [31]): 167%
- Cures (Mus musculus [32]): 0

Structure (SMILES): C(=N\NC1=NCC2(CC2)CN1)/c1c2ccccc2c(/C=N/NC2=NCC3(CC3)CN2)c2ccccc12.Cl.Cl
- Cures (Mus musculus [33]): 1
- ILS at 1.5 mg/kg (Mus musculus [34]): 127%
- ILS at 12.5 mg/kg (Mus musculus [35]): 100%
- Cures (Mus musculus [17]): 4

Structure (SMILES): CC1(C)CN=C(N/N=C/c2c3ccccc3c(/C=N/NC3=NCC(C)(C)CN3)c3ccccc23)NC1.Cl.Cl
- Cures (Mus musculus [21]): 0
- ILS at 200 mg/kg (Mus musculus [36]): 29%
- ILS at 25 mg/kg (Mus musculus [37]): 153%
- Cures (Mus musculus [26]): 0
- ILS at 100 mg/kg (Mus musculus [38]): 205%
- Inhibition (Mus musculus [39]): 31%
- ILS at 25 mg/kg (Mus musculus [27]): 88%
- Cures (Mus musculus [17]): 4
- ILS at 25 mg/kg (Mus musculus [40]): 143%
- ILS (Mus musculus [41]): <25%
